Assay [1] relates to MDA-MB-468 breast cancer cells. The assay can be described thus: γ-H2AX staining, detection of DNA damage. The settings on record: MDA-MB-468, 50 μM. Format: cell-based, human. In short, it runs like this:
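MDA-MB-468 cells treated with test compound, then immunocytochemically stained for γ-H2AX, with untreated cells as control. DNA damage imaged as red fluorescence, and red fluorescence intensity quantified.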

For assay [2], the system named is MDA-MB-468 breast cancer cells. The assay can be described thus: JC-1 staining, mitochondrial membrane potential by flow cytometry. It counts as cell-based, human. The settings on record: MDA-MB-468, positive control, 5μM CCCP. A general note: In flow cytometry, cells or beads pass a laser one at a time.
In assay [3] the test system is ct-DNA. The settings on record: obtained from the literature; cited from earlier work.
Assay [4] has as its system calf-thymus DNA (ct-DNA). The settings on record: classical DNA intercalator, comparison value; cited from earlier work.

We go through three compounds from article PMC10077533 (ACS Omega, 2023).

SMILES strings stand for the structures.

With `N.N.[Cl][Pt][Cl]` [cisplatin], in assay [1], the “γH2AX (phosphorylated histone) staining” value is listed as “DNA damage”.
For the compound `N#CC(C#N)=NNc1cccc(Cl)c1` [CCCP, carbonyl cyanide m-chlorophenylhydrazone], in assay [2], the “cells with damaged mitochondria (JC-1 monomers)” value amounted to 76.98% and the “cells with healthy mitochondria (red + green fluorescing JC-1 aggregates)” value turned out to be 22.08%.
For the compound `CC[n+]1c(-c2ccccc2)c2cc(N)ccc2c2ccc(N)cc21` [EtBr, ethidium bromide], in assay [3], the “KEtBr, EtBr binding constant” value is on record as 1.0 × 10^7 M^–1. Also, in assay [4], the “Kb value of EtBr (KEtBr)” value is listed as 7 × 10^5 M^–1.
